The structures appear in SMILES notation.

For assay [1], the species on record is Homo sapiens. Description: Inhibition of HDAC in human HeLa-S3 cells lysates assessed as remaining enzyme activity at 2 x 10^-5 M pre-incubated for 15 mins before HDAC-Glo I/II substrate addition and measured after 30 mins post substrate addition. The format is cell-free.
The species entered for assay [2] is Homo sapiens. Description: Inhibition of HDAC in human HeLa-S3 cells lysates assessed as remaining enzyme activity at 1 x 10^-5 M pre-incubated for 15 mins before HDAC-Glo I/II substrate addition and measured after 30 mins post substrate addition. The class given is cell-free.
Assay [3] is filed under the species Homo sapiens. Briefly: Inhibition of HDAC in human HeLa-S3 cells lysates assessed as remaining enzyme activity at 5 x 10^-6 M pre-incubated for 15 mins before HDAC-Glo I/II substrate addition and measured after 30 mins post substrate addition. The class given is cell-free.
Assay [4] is filed under the species Homo sapiens. Briefly: Inhibition of HDAC in human HeLa-S3 cells lysates assessed as remaining enzyme activity at 2.5 x 10^-6 M pre-incubated for 15 mins before HDAC-Glo I/II substrate addition and measured after 30 mins post substrate addition. The format is cell-free.
The species named for assay [5] is Homo sapiens. Description: Inhibition of HDAC in human HeLa-S3 cells lysates assessed as remaining enzyme activity at 1.25 x 10^-6 M pre-incubated for 15 mins before HDAC-Glo I/II substrate addition and measured after 30 mins post substrate addition. The class given is cell-free.
In assay [6] the target is T1, Histone deacetylase 1 (Homo sapiens, UniProt Q13547). Briefly: Inhibition of HDAC1 (unknown origin) assessed as remaining enzyme activity at 1.25 uM by ELISA-based assay. The method, boiled down:
(§1)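 Isoform screen by ELISA-based HDAC activity assay against HDAC1, HDAC2, HDAC3 and HDAC6. Each analog was tested at one final concentration: 0.025, 0.125, 0.25 or 1.25 µM. Read-out is percent deacetylase activity remaining, given as the mean with standard error of at least two independent trials.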

In assay [7] the target is T2, Histone deacetylase 2 (Homo sapiens, UniProt Q92769). Briefly: Inhibition of HDAC2 (unknown origin) assessed as remaining enzyme activity at 1.25 uM by ELISA-based assay. The method, boiled down:
as §1

The target of assay [8] is T3, Histone deacetylase 3 (Homo sapiens, UniProt O15379). Briefly: Inhibition of HDAC3 (unknown origin) assessed as remaining enzyme activity at 1.25 uM by ELISA-based assay. In short, it runs like this: as §1
For assay [9], the target named is T4, Protein deacetylase HDAC6 (Homo sapiens) (UniProt Q9UBN7).
T4 sequence (whole entry): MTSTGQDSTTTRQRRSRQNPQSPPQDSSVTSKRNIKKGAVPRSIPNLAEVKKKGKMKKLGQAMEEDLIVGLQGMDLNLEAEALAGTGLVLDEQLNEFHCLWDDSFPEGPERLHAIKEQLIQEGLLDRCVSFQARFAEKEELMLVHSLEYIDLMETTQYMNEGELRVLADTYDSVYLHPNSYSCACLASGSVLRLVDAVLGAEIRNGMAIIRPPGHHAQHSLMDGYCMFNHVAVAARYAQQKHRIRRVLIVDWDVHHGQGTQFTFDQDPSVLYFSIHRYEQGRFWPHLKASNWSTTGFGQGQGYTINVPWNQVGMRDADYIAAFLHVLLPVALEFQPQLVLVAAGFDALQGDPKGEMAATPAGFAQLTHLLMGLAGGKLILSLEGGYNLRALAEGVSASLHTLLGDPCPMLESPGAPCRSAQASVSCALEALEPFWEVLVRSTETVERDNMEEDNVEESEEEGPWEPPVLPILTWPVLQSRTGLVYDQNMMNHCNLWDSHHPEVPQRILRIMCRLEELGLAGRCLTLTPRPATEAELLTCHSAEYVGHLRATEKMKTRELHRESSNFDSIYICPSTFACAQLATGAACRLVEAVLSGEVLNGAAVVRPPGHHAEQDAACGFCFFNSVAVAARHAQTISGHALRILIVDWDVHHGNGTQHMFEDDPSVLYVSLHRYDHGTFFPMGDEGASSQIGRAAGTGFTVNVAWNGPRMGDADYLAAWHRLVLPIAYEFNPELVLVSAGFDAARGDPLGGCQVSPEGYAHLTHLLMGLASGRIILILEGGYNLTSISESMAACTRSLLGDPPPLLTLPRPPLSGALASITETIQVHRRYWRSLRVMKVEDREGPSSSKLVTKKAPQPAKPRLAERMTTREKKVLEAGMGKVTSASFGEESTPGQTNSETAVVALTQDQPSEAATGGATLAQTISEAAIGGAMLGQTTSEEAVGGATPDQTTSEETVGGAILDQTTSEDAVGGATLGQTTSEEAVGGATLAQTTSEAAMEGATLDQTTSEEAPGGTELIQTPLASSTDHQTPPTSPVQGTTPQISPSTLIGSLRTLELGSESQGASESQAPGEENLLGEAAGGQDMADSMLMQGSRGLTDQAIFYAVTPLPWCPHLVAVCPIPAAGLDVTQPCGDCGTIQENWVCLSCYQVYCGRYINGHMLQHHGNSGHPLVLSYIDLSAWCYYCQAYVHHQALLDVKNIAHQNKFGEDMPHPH
Description: Inhibition of HDAC6 (unknown origin) assessed as remaining enzyme activity at 1.25 uM by ELISA-based assay. In short, it runs like this: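 Single-concentration isoform screen using an ELISA-based HDAC activity assay, run in parallel against HDAC1, HDAC2, HDAC3 and HDAC6. Read-out is percent deacetylase activity remaining, given as the mean of at least two independent trials with standard error.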

The target of assay [10] is T4, Protein deacetylase HDAC6 (Homo sapiens). Briefly: Inhibition of HDAC6 (unknown origin) assessed as remaining enzyme activity at 2 x 10^-7 M by ELISA-based assay.
Assay [11] addresses T5, Histone deacetylase 8 (Homo sapiens) (UniProt Q9BY41).
T5 sequence (whole entry): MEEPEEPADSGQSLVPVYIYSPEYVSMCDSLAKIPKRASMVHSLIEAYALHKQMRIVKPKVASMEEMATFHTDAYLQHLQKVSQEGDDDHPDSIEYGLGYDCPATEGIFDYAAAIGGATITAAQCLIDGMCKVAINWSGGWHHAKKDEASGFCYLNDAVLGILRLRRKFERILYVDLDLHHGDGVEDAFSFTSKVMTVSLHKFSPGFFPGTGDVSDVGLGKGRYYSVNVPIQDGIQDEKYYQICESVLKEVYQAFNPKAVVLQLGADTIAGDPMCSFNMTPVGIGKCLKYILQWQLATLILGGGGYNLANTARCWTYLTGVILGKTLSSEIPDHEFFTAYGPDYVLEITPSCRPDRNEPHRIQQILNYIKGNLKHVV
Briefly: Inhibition of HDAC8 (unknown origin) assessed as remaining enzyme activity at 1.6 x 10^-6 M by ELISA-based assay.

Assay [12] has as its target T2, Histone deacetylase 2. Briefly: Inhibition of HDAC2 (unknown origin) assessed as remaining enzyme activity at 1.6 x 10^-5 M by ELISA-based assay.
Assay [13] addresses T2, Histone deacetylase 2. Description: Inhibition of HDAC2 (unknown origin) assessed as remaining enzyme activity at 8 x 10^-6 M by ELISA-based assay.
The target in assay [14] is T3, Histone deacetylase 3. Briefly: Inhibition of HDAC3 (unknown origin) assessed as remaining enzyme activity at 1.6 x 10^-5 M by ELISA-based assay.
In assay [15] the target is T3, Histone deacetylase 3. Briefly: Inhibition of HDAC3 (unknown origin) assessed as remaining enzyme activity at 8 x 10^-6 M by ELISA-based assay.
Assay [16] deals with T1, Histone deacetylase 1. Briefly: Inhibition of HDAC1 (unknown origin) assessed as remaining enzyme activity at 8 x 10^-6 M by ELISA-based assay.

T1 sequence (Q13547 whole entry, canonical isoform): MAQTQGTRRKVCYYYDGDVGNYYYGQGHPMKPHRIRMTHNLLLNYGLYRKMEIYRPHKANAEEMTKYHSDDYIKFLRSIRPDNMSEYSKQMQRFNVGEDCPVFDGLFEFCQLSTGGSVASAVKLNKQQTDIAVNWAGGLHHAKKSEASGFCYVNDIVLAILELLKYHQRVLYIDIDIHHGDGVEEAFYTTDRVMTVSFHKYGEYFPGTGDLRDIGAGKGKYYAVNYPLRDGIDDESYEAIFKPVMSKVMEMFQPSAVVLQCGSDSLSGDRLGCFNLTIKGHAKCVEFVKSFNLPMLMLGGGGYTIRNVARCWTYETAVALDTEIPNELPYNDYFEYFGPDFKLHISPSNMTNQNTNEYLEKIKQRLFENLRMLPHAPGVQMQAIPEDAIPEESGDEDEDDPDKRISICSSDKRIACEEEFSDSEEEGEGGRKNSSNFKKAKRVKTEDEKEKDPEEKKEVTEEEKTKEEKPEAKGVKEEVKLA
T3 sequence (O15379 whole entry): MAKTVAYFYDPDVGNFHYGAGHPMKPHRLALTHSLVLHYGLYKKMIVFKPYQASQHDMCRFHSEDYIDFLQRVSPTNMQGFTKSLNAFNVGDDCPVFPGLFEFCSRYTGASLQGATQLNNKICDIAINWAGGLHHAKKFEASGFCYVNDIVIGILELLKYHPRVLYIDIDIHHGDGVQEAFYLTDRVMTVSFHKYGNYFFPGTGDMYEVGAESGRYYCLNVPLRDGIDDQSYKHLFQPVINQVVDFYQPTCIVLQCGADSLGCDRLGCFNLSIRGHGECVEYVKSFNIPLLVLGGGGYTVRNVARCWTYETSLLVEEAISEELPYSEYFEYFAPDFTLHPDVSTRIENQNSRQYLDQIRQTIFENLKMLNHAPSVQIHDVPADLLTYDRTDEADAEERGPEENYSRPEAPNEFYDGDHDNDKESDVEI
T2 sequence (Q92769 whole entry): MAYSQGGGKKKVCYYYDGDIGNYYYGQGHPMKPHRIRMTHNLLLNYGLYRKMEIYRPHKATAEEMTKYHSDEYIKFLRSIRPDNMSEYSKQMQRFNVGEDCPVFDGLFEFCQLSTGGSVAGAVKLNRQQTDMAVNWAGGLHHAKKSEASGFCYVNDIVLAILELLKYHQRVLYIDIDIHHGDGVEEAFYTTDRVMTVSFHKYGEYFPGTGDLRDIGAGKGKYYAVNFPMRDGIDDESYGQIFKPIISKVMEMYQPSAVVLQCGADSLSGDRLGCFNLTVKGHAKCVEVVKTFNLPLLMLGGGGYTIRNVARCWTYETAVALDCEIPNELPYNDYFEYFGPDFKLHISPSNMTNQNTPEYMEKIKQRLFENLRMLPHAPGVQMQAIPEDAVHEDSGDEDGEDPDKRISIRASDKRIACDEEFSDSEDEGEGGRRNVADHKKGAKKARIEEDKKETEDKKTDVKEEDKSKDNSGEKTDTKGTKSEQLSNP

As for `CCCCCCC(CCCC(=O)NO)CCC(=O)Nc1ccccc1` (centres undefined), the Activity in the assay listed under Homo sapiens [1] was 15%; in the assay filed under Homo sapiens [2], 35%; in the assay listed under Homo sapiens [3], 58%; in the assay listed under Homo sapiens [4] it was 83%; in the assay listed under Homo sapiens [5], 92%; at Histone deacetylase 1 [6] it was 64%. Moreover, the Activity on Histone deacetylase 2 [7] is 72%; on Histone deacetylase 3 [8], 71%; in assay [9], 28%; in [10], 66%; in assay [11], 21%; at Histone deacetylase 2 [12], 14%. In addition, the Activity at Histone deacetylase 2 [13] stood at 21%; at Histone deacetylase 3 [14], 12%; at Histone deacetylase 3 [15], 27%; at Histone deacetylase 1 [16], 22%.

As to `CCCCC(CCCC(=O)NO)CCC(=O)Nc1ccccc1` (centres undefined), the Activity in assay [10] worked out at 60%; in assay [11], 22%.

As to `O=C(CCCC(CCC(=O)Nc1ccccc1)Cc1ccccc1)NO` (centres undefined), the Activity worked out at 17% in the assay filed under Homo sapiens [1]; 33% in the assay listed under Homo sapiens [2]; 56% in the assay listed under Homo sapiens [3]; 78% in the assay listed under Homo sapiens [4]; 93% in the assay listed under Homo sapiens [5]; 69% on Histone deacetylase 1 [6]. For the same compound, the Activity on Histone deacetylase 2 [7] was 74%; at Histone deacetylase 3 [8] it was 74%; in [9], 17%; in [10] it was 54%; in assay [11], 19%; on Histone deacetylase 2 [12] it was 19%. The Activity came out at 30% at Histone deacetylase 2 [13], 23% at Histone deacetylase 3 [14], 43% at Histone deacetylase 3 [15] and 27% at Histone deacetylase 1 [16].
